Article PMC5570473 (Nature chemical biology, 2017)
Read-outs that look alike come from different tables or passages of the source. Peptide text beside a SMILES is read from it. * marks the point of attachment. Cbz = O=C(OCc1ccccc1)*

Key:
[1] = molecular target: Rpn11 (Homo sapiens, UniProt O00487); assay: In vitro Rpn11 activity assay; type: biochemical; conditions: for effect of Zn(cyclen)^2+ on IC50 for Rpn11: 100 μM Zn(cyclen)^2+ present
[2] = molecular target: Rpn11•Rpn8 heterodimer (Saccharomyces cerevisiae, UniProt P43588); assay: Rpn11•Rpn8 di-Ub cleavage assay; type: biochemical; conditions: 40 μM, 20 μM or 10 μM
Rpn11•Rpn8 heterodimer, sequence (P43588 2-239 limits assumed): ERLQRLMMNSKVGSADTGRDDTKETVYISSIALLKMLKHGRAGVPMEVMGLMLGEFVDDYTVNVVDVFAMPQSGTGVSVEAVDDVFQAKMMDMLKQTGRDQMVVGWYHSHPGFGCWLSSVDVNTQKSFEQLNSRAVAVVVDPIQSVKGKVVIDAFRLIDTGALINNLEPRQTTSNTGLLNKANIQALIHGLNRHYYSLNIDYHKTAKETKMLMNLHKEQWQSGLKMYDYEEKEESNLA
Rpn11•Rpn8 heterodimer, sequence (Q08723 1-179 partner limits assumed): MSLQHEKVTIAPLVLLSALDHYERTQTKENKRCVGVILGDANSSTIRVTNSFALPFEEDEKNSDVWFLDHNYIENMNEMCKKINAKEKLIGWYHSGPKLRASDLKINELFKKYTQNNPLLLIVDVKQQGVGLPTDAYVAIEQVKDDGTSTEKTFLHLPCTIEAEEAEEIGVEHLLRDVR
Summary of the method: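 Purified Rpn11•Rpn8 dimer (5 μM) was incubated at 30°C with K48-linked di-ubiquitin and varying test compound concentrations. The buffer was 40 mM HEPES pH 7.5, 100 mM NaCl, 100 mM KCl, 5% glycerol.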

[3] = test system: A549 cells; assay: Aggresome formation and clearance assay; type: cell-based, human; conditions: for aggresome formation (ubiquitin, HDAC6, p62/SQSTM1 staining): 15 hours
Summary of the method: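 A549 cells were loaded with 5 μM MG132 for 15 h, washed free of it, then held ± a range of test compound concentrations for 24 h. They were fixed in 4% paraformaldehyde, permeabilised with 0.2% Triton X-100, blocked in 5% FBS/0.1% Triton X-100, immunostained for ubiquitin, HDAC6 or p62/SQSTM1, and imaged.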

[4] = mice ref 49; cited from earlier work
[5] = test system: Hela cells stably expressing Ub^G76V-GFP; assay: Ub^G76V-GFP accumulation assay; type: cell-based; conditions: for accumulation of Ub^G76V-GFP: 5 μM, 4 hours
[6] = test system: WT or nfe2l1^−/− MEF cells; assay: Cell growth inhibition in WT versus Nrf1 knockout MEF cells; type: cell-based; conditions: 72 hours
[7] = test system: angiomotin K481 ubiquitination in 293T cells; assay: Quantitative ubiquitination site profiling; type: cell-based, human; conditions: 8 hours, 10 μM capzimin or 1 μM BTZ
Summary of the method: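 SILAC-labelled HEK293T cells were grown in Arg/Lys-free DMEM with 10% dialysed FBS, 1 mM pyruvate and 10 mg/L proline. At 80–90% confluence they were treated 8 h with 10 μM test compound (n=3), 1 μM bortezomib (n=4) or DMSO. Cells were trypsinised and pooled from three plates per treatment. Lysates were trypsin-digested with NEM alkylation, K-ε-GlyGly peptides enriched by antibody, and analysed by LC-MS.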

[8] = molecular target: AMSH (Homo sapiens, UniProt O95630); assay: In vitro AMSH activity assay; type: biochemical
AMSH, sequence (O95630 whole entry): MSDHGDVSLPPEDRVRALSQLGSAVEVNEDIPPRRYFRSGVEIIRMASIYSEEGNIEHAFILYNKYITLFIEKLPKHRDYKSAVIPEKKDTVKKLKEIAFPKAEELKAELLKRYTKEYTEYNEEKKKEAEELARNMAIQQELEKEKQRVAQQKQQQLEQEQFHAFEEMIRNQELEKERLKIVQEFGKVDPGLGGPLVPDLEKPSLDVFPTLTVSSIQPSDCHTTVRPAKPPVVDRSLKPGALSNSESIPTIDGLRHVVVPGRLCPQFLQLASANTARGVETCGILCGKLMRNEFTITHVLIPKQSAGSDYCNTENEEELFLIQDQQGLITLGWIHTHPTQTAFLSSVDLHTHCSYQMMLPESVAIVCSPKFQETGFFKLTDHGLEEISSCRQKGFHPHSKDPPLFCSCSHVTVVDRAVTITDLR

[9] = molecular target: BRCC36 (Homo sapiens, UniProt P46736); assay: In vitro BRCC36 activity assay; type: biochemical
Summary of the method: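 BRISC complex (BRCC36, KIAA0157, BRCC45, MERIT40) was co-expressed in insect cells and purified to >95% by affinity and size exclusion. 1 nM BRISC was reacted with 80 nM DiUbK63-TAMRA, monitoring TAMRA fluorescence (ex 540/em 590 nm). Data were normalised to DMSO and fitted for IC50. With substrate far below KM, IC50 approximates Ki.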

[10] = molecular target: glyoxalase I (GLO1) (Homo sapiens, UniProt Q04760); assay: Human Glyoxalase 1 assay; type: biochemical
glyoxalase I (GLO1), sequence (Q04760 2-184 limits assumed): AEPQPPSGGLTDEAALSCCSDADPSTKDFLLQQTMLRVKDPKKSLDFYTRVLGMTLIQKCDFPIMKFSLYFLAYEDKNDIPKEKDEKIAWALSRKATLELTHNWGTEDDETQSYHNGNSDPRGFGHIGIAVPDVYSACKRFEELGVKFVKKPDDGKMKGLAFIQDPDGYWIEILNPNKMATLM
Summary of the method: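 Recombinant human GLO1 (40 ng) was preincubated 15–20 min with inhibitor in 100 mM sodium phosphate, pH 7.0. Substrate was then added, formed by letting glutathione and methylglyoxal stand 20 min in buffer (≤5% DMSO final). A240 was read every minute for 8 min. Rates were compared with no-inhibitor controls after subtracting no-enzyme background.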

[11] = test system: HDAC6; assay: HDAC 6 activity assay; type: biochemical
[12] = test system: MMP2; assay: MMP activity assay; type: biochemical, human
[13] = test system: MMP12; assay: MMP activity assay; type: biochemical, human
[14] = test system: carbonic anhydrase II; assay: hCAII activity assay; type: biochemical, human
[15] = molecular target: 26S proteasome (Saccharomyces cerevisiae, UniProt P43588); type: biochemical, yeast; conditions: 20 μM, purified proteasomes
Summary of the method: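 Alexa488-labelled Rpn10-I27V13Pext (100 nM) was incubated with 10 nM purified yeast 26S proteasome at 30°C, ± 20 μM test compound. Aliquots were taken at 0, 30, 60, 90 and 120 min into SDS sample buffer and resolved by SDS-PAGE. Intact substrate was quantified by fluorescence gel imaging (488/520 nm).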

[16] = test system: HEK293T cells; assay: Cellular imaging with optical zinc sensor; type: cell-based; conditions: 10 μM
Summary of the method: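 HEK293T cells were transfected with a FRET zinc sensor and imaged 24–48 h later at 37°C/5% CO2 in phosphate-free HEPES-buffered HBSS, pH 7.4, with frames every minute. After 5 min resting FRET, 10 μM test compound or 0.5% DMSO was added (n=11 cells each). Calibration used 50 μM TPA, then 0.75 μM pyrithione plus 12 μM buffered zinc. Background-corrected FRET/CFP ratios were normalised to resting; error bars SEM.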

[17] = test system: HCT116 cells; assay: Cell growth inhibition, CellTiter-Glo, 72 hours; type: cell-based; conditions: Homo sapiens, HCT-116, 72 h
Summary of the method: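 HCT116 cells were exposed to a test-compound concentration series for 72 h in normal or low-serum medium, then mixed with CellTiter-Glo. Luminescence was normalised to DMSO and a dose-response fit gave GI50. Data are n=3 wells, one representative of 3 independent experiments.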

[18] = test system: WT or bortezomib-resistant RPE1 cells; assay: Cell growth inhibition in WT and bortezomib-resistant RPE1 cells; type: cell-based; conditions: 72 hours
Summary of the method: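 WT and bortezomib-resistant RPE1 cells received a concentration series of test compound for 72 h before CellTiter-Glo addition. Luminescence was normalised to DMSO control and fitted to a dose-response equation for GI50. Data are n=3 wells, from one representative of 3 independent experiments.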

[19] = test system: NCI panel of 60 cancer cell lines; assay: NCI panel of 60 cancer cell lines; type: cell-based; conditions: Homo sapiens, read-out: median GI50 NCI 60 panel
[20] = test system: SR cell line (leukemia); assay: NCI 60 panel, SR cell line; type: cell-based; conditions: Homo sapiens, read-out: GI50 SR
[21] = test system: K562 cell line (leukemia); assay: NCI 60 panel, K562 cell line; type: cell-based; conditions: Homo sapiens, K562, read-out: GI50 K562
[22] = test system: NCI-H460 (non-small cell lung cancer); assay: NCI 60 panel, NCI-H460; type: cell-based; conditions: Homo sapiens, NCI-H460, read-out: GI50 NCI-H460
[23] = test system: MCF7 (breast cancer); assay: NCI 60 panel, MCF7; type: cell-based; conditions: Homo sapiens, MCF7, read-out: GI50 MCF7
[24] = test system: HCT116 cells; assay: Immunoblot of UPS substrates, UPR and apoptosis markers; type: cell-based
Summary of the method: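 HCT116 cells were treated 6 h with 2 or 10 μM test compound, alongside 1 μM bortezomib, 10 μM CB5083 or 2 μg/ml tunicamycin. Lysates were immunoblotted for ubiquitin, p53, Hif1α, PERK, BiP, XBP1s, CHOP and GAPDH. For apoptosis, HCT116 cells were treated 24 h and blotted for PARP1, caspase3, pH2AX and GAPDH.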

[25] = test system: angiomotin in 293T cells; assay: Pulldown of polyubiquitylated protein; type: cell-based; conditions: 8 hours
Summary of the method: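 293T cells were treated 8 h with test compound, bortezomib or DMSO. Lysis was in 40 mM Tris-HCl pH 7.6, 5 mM NEM, 0.1% NP-40, followed by binding to TUBE2 agarose for 2 h at 4°C. Beads were washed three times in the same buffer with 150 mM NaCl, then eluted in SDS buffer. Eluates were immunoblotted for ubiquitin and angiomotin.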

## Sc1cccc2cccnc12 [8TQ, quinoline-8-thiol]
[1]
  mode of inhibition of Rpn11 / 26S proteasome: uncompetitive inhibition
  effect of Zn(cyclen)^2+ on IC50 for Rpn11: shifted the IC50 of both compounds to a higher value
[1]; details will be published elsewhere
  discrimination between Rpn11, BRCC36 and AMSH: did not distinguish between Rpn11, BRCC36, and AMSH
[1]; read-out: inhibition of Rpn11 activity in MBP library screen
  inhibition at 200 µM: > 50%
[2]
  inhibition of purified Rpn11•Rpn8 (K48 di-ubiquitin cleavage): inhibited purified Rpn11•Rpn8 heterodimer
[3]
  clearance of MG132-induced aggresomes after MG132 removal and compound addition: not cleared
[4]
  oral bioavailability: orally bioavailable
  tolerability: tolerated

## CC(C)C[C@@H](C=O)NC(=O)[C@H](CC(C)C)NC(=O)[C@H](CC(C)C)NC(=O)OCc1ccccc1 [MG132, reference compound] (Cbz-Leu-Leu-Leu-aldehyde)
[5]
  accumulation of Ub^G76V-GFP: strong accumulation
[3]
  aggresome formation (ubiquitin, HDAC6, p62/SQSTM1 staining): punctate staining characteristic of aggresomes

## O=C(Sc1cccc2cccnc12)c1ccccc1Br [H18, S-(Quinolin-8-yl) 2-bromobenzothioate]
[1]
  effect of Zn(cyclen)^2+ on IC50 for Rpn11: shifted the IC50 of both compounds to a higher value

## CC(C)C[C@H](NC(=O)[C@H](Cc1ccccc1)NC(=O)c1cnccn1)B(O)O [bortezomib, reference compound]
[6]
  sensitivity of Nrf1^−/− cell line compared to WT MEF: more sensitive
[7]
  up-regulation of angiomotin ubiquitination at K481: 2.4 fold

## O=C(NCCc1nccs1)c1cnc2c(SSc3cccc4cc(C(=O)NCCc5nccs5)cnc34)cccc2c1 [capzimin]
[1]
  mode of inhibition of Rpn11 / 26S proteasome: uncompetitive inhibitor
[8]
  mode of inhibition of AMSH: competitive inhibitor
[9]
  mode of inhibition of BRCC36: competitive inhibitor
[10]
  IC50: 43000 nM
[11]
  preference for inhibiting Rpn11 compared to HDAC6: > 2 log
[12]
  preference for inhibiting Rpn11 compared to MMP2: > 2 log
[13]
  preference for inhibiting Rpn11 compared to MMP12: > 2 log
[14]
  preference for inhibiting Rpn11 compared to carbonic anhydrase II: > 2 log
[2]
  inhibition of purified Rpn11•Rpn8 (K48 di-ubiquitin cleavage): acted directly on Rpn11•Rpn8
[15]
  influence on degradation of ubiquitin-independent substrate Rpn10-127^V13Pext: no influence
[16]
  reduction in total cellular zinc: ≤ 5%
[5]
  accumulation of Ub^G76V-GFP: strong accumulation
[5]; after washout
  reversibility of inhibitory effect: reversible after washout
[17]; read-out: GI50 HCT116
  GI50: ~2000 nM
[17]; read-out: GI50 HCT116 low serum
  GI50: 600 nM
[18]
  GI50 against WT versus bortezomib-resistant retinal pigment epithelial cells: same GI50
[19]
  GI50: 3300 nM
[20]
  GI50: 670 nM
[21]
  GI50: 1000 nM
[22]
  GI50: 700 nM
[23]
  GI50: 1000 nM
[6]
  sensitivity of Nrf1^−/− cell line compared to WT MEF: more sensitive
[7]
  up-regulation of angiomotin ubiquitination at K481: ~ 16 fold
[3]
  aggresome formation (ubiquitin, HDAC6, p62/SQSTM1 staining): punctate staining characteristic of aggresomes
[24]
  effect on Nedd8-conjugated Cul1 (cellular Csn5): little effect
[24]; 2 or 10 μM, 6 hours
  accumulation of ubiquitin conjugates and proteasome substrates p53, Hif1α, Nrf2: caused accumulation
[24]; 24 hours
  apoptosis (processed caspase 3, cleaved PARP): induced apoptosis
[24]; HCT116 and 293T cells
  unfolded protein response (phosphorylated PERK, XBP1s, CHOP): provoked a UPR response
[25]
  accumulation of high molecular weight species of angiomotin: strong accumulation
